From PubChem BioAssay
Hits are enriched below; roughly 1.8% of the tested compounds scored in any of these assays.
SIAE primary: human SIAE inhibitors, primary screen, biochemical, fluorescence polarization, FP-Rh probe, 1536-well HTS. Sialate O-acetylesterase (Homo sapiens), Q9HAT2. SIAE FP-Rh probe binding. inhibition, % at 9.66 µM. 0.69% of 370,000 active;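 active = inhibition above a cutoff: mean of compounds within the control limits plus 3 SD of those, cut at about 17% in these data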;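 also: 0% = plate median of compound wells and 100% = probe without SIAE protein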
HTRA1 inh: HTRA1 serine protease inhibitors, primary screen, biochemical, fluorescence polarization, HTS. inhibition, % at 5.96 µM. AID 504803, 2011. 0.5% of 340,000 active. recombinant HTRA1, FP-rhodamine activity-based probe; in the data active = inhibition above about 36%;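 also: 0% = enzyme with DMSO and 100% = wells lacking enzyme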
Target sequence (Q92743 whole entry, looked up): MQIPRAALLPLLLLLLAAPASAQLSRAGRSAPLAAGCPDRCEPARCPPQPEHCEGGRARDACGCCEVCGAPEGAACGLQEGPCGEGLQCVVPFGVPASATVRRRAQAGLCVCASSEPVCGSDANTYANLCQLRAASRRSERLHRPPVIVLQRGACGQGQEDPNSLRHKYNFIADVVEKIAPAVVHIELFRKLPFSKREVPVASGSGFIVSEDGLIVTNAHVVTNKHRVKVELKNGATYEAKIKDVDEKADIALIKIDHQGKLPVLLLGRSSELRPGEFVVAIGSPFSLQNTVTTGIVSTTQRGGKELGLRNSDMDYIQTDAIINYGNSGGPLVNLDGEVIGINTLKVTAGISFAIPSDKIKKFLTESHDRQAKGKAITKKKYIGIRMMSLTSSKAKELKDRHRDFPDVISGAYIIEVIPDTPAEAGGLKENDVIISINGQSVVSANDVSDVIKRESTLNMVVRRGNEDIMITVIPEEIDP
mABHD4 FP: ABHD4 inhibitors, primary screen, biochemical, fluorescence polarization, mouse. (Lyso)-N-acylphosphatidylethanolamine lipase (Mus musculus), Q8VD66. purified mABHD4, FP-Rh probe fluorescence polarization. inhibition, % at 8.92 µM. 0.54% of 370,000 active. AID 720543, 2013;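 active = inhibition exceeding the mean over every tested compound plus 3 SD, cut at about 30% in these data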;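 also: 0% = plate median of compound wells and 100% = S159A mutant with DMSO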
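Test system: mouse ABHD4 enzyme, wild type. Reagent: FP-Rh fluorescent activity-based probe, added after compound pre-incubation. Timing: pre-incubation 45 min, probe exposure 60 min, at 25 °C. Technique: FP readout, ex 525 nm / em 598 nm. Benchmarks: high control S159A mutant with DMSO, low control median of compound wells.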
DDE Tn6 FP inh: inhibitors of Tn6 peptide binding to fibrin DD(E), primary screen, biochemical, fluorescence polarization, human fibrin, Tn6 probe; inhibition, % at 8.3 µM; Fibrin DD(E) TRITC-Tn6 fluorescence polarization displacement; 0.21% of 370,000 active; AID 720509, 2013; Fibrinogen beta chain (Homo sapiens), P02675;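 active = inhibition above a per-campaign cutoff: mean of compounds within control limits plus 3 SD, cut at about 15% in these data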;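 also: 0% = median of all compound wells on the plate and 100% = blocking peptide control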
TCR CD3 inh: inhibitors of human TCR-CD3 interaction, primary screen, biochemical, fluorescence, TAMRA-labeled TCR probe; T-cell receptor (TCR); AID 651800, 2012; inhibition, % at 9.4 µM; 0.37% of 360,000 active;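 also: recombinant mutant TCR 2C K166C tagged with TAMRA read by polarization; 0% = receptor in buffer alone and 100% = receptor with positive control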
DDE Tn7 FP inh: inhibitors of Tn7 peptide binding to fibrin DD(E), primary screen, biochemical, fluorescence polarization, human fibrin, Tn7 probe. Fibrinogen beta chain (Homo sapiens), P02675. FP displacement of FITC-Tn7 peptide from fibrin DD(E); 0% = median of compound wells per plate. inhibition, % at 8.3 µM. 0.13% of 370,000 active. AID 720508, 2013;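 active = inhibition above the mean of compounds falling within the control limits plus 3 SD of them, cut at about 14% in these data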;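 also: 0% = plate median of compound wells and 100% = 10 µM Aha-Tn7 peptide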
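Test system: human clot-derived fibrin DD(E) complex / Quantity: 2 µM final DD(E) protein / Incubation: 10 min plus 3 h, room temperature / Measured by: fluorescence polarization / Benchmarks: high control of 10 µM Aha-Tn7 peptide / Replicates: singlicate testing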
BSA TAMRA ctr: compounds interfering with TAMRA-BSA probe, counter-screen for TCR-CD3 interaction inhibitor project, biochemical, fluorescence, TAMRA-labeled BSA; shares compounds with TCR CD3 inh; inhibition, % at 9.4 µM; 10% of 1,200 active; TAMRA-labeled BSA probe fluorescence counterscreen; in the data active = inhibition above about 23%;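 also: 0% = buffer low control and 100% = reference high control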
TCR-CD3 inh conf: TCR-CD3 interaction inhibitors, retest, confirmation, biochemical, fluorescence, TAMRA-labeled TCR probe. TAMRA-labeled TCR probe fluorescence binding assay. inhibition, % at 9.4 µM. shares compounds with TCR CD3 inh. 48% of 1,200 active
* marks the source's active call; other numbers are inactive results; . = not tested or not shown. Rule as the data show it, unless noted: active = inhibition above about 19%; inactive = the rest.

SMILES	SIAE primary	HTRA1 inh	mABHD4 FP	DDE Tn6 FP inh	TCR CD3 inh	DDE Tn7 FP inh	BSA TAMRA ctr	TCR-CD3 inh conf
Cc1c(C(=O)N2CCC(C)CC2)oc2ccc3c(c12)C(O)CC1(CCCCC1)O3 (stereo not drawn)	-12.9	-23.3	10.6	-1.5	21.4*	7.5	2.2	5.3
O=C(NNC(=O)c1c(O)c2ccccc2[nH]c1=O)c1ccccc1	5.8	5.6	0.0	5.9	41.0*	-0.3	-7.0	22.4*
C[C@@H]1CN([C@H](C)CO)C(=O)c2cc(NC(=O)Nc3ccc(C(F)(F)F)cc3)ccc2O[C@H]1CN(C)S(=O)(=O)c1ccc(Cl)cc1	-159.1	-88.7	-99.4	43.6*	54.3*	0.0	24.5*	52.3*
CCCC(=O)NNC(=O)c1c(O)c2ccccc2[nH]c1=O	1.2	15.2	2.1	-3.2	33.9*	2.4	-2.5	28.3*
CCOC(=O)Cn1cc(CN2CCS(=O)(=O)N(Cc3ccc(C)cc3)C(C(=O)OC)C2)nn1 (stereo not drawn)	-4.3	.	5.0	4.2	.	-2.0	.	.
Cc1ccc(-c2[nH]c3cc(C(=O)NCCCn4ccnc4)ccc3c(=O)c2O)cc1	17.8*	28.6	12.9	-11.6	41.0*	-6.7	-4.6	49.3*
CCOC(=O)Nc1ccc2c(c1)[C@@]1(CC(=O)N(CC(C)C)C1c1ccccc1)C(=O)N2C (stereo partly drawn)	0.1	.	0.9	-6.2	.	5.7	.	.
COC(=O)C1CN(CCc2ccccc2)CCS(=O)(=O)N1Cc1ccccc1F (stereo not drawn)	-4.3	.	3.0	5.8	.	-2.9	.	.
C/C(CC(=O)Nc1ccccn1)=N\NC(=O)c1ccc2ccccc2c1	-3.1	-17.6	-4.2	-9.9	-2.0	-5.2	.	.
CCOC(=O)c1c(C)[nH]c(C(=O)N/N=C/c2cc([N+](=O)[O-])ccc2O)c1C	-0.5	13.8	0.8	5.4	21.2*	3.1	-9.7	40.7*
O=C(NCC1CCN(C(=O)C(=O)c2cc3ccccc3o2)CC1)c1ccc2c(c1)OCC2	-1.5	.	-6.3	3.0	-5.6	1.9	.	.
CC(=O)c1ccc(NC(=O)CN2C(=O)/C(=C/C(C)=C/c3ccccc3)SC2=S)cc1	-146.2	-31.2	-53.5	-3.0	23.8*	-12.4	16.7	49.2*
Cc1ccc(NC(=O)C(c2ccccc2)N2CCN(CC(=O)N3CCOCC3)CC2)cc1 (stereo not drawn)	1.0	-8.7	-10.9	-5.9	0.2	-1.3	.	.
Cc1ccc2nc(C)cc(SCC(=O)N/N=C/c3ccco3)c2c1	-0.3	-13.4	8.6	-5.2	19.1*	-1.9	0.1	4.0
O=C(NC(C(=O)N/N=C/c1cc([N+](=O)[O-])ccc1O)c1n[nH]c(=O)c2ccccc12)c1ccccc1 (stereo not drawn)	-7.5	3.5	22.8	-1.3	29.4*	1.6	-4.8	37.7*
O=C(Nc1ccc(F)c(Cl)c1)C1Cc2c(-c3ccc4c(c3)OCO4)ccnc2O1 (stereo not drawn)	-28.6	.	-6.2	-4.1	29.3*	-6.4	2.5	7.2
COc1ccc(-c2nn(-c3ccccc3)cc2/C=C/C(=O)N(C)CC(=O)Nc2cccc(F)c2)cc1OC	-89.4	-120.0	-101.3	-4.0	26.3*	8.4	12.6	26.1*
O=C(NCCc1c[nH]c2ccccc12)OCc1cn(-c2ccc(F)cc2F)nn1	4.7	.	0.2	1.2	.	-1.0	.	.
CCOc1ccc2[nH]c3c(NCCN(C)C)ncnc3c2c1	2.0	8.7	4.4	-5.8	-8.3	-4.2	.	.
COc1cc(CN(C)C)cc(C=O)c1O	.	3.8	.	.	.	.	.	.
